m-calpain inh: calpain II (pig) inhibition; inhibition, % at 16 µM; hit rate 0.37% among 220,000; purified calpain II, fluorogenic peptide substrate, 30 min;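 active means inhibition above about 50%, limit read from the data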
FXIa inh: blocks human coagulation factor XIa protease activity. inhibition, % at 5 µM. P03951. hit rate 0.14% among 220,000. purified FXIa, Boc-Glu-Ala-Arg-AMC fluorogenic substrate;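 active means inhibition of at least 40%; inactive means inhibition below 40%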;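 further: fluorescence of freed AMC excited at 355 nm; 0% = enzyme without compound and 100% = no enzyme blank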
Furin inhibitor: blocks human furin protease activity | hit rate 0.061% among 220,000 | AID 463115 | purified furin, fluorogenic substrate cleavage | inhibition, % at 20 µM or 30 µM; in the data active means inhibition above about 25%
Target sequence (P09958 108-714 limits assumed): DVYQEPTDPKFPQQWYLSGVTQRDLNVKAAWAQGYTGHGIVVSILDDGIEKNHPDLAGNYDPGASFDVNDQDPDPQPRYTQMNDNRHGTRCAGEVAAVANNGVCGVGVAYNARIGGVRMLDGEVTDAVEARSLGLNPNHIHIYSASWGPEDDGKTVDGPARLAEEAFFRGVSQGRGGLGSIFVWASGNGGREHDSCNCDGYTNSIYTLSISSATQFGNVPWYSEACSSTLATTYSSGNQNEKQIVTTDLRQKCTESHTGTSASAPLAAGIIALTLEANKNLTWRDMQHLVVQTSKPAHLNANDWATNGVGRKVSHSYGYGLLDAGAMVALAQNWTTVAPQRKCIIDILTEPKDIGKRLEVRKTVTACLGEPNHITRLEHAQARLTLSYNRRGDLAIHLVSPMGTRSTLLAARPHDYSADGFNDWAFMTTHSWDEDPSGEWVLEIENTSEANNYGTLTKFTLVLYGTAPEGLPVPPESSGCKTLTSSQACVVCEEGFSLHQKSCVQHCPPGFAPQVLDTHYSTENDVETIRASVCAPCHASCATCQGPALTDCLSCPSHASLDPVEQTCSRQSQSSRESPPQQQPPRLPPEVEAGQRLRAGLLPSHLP
FXIIa inh 1536: blocks human coagulation factor XIIa protease activity; inhibition, % at 5 µM; AID 800; purified FXIIa, Boc-QGR-AMC fluorogenic substrate, 2 h; hit rate 0.3% among 220,000; in the data active means inhibition above about 40%;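 further: 0% = enzyme with no compound and 100% = blank without enzyme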
KLK5 inh: inhibitors of human kallikrein 5. Q9Y337. recombinant hK5, fluorogenic AMC substrate cleavage. inhibition, % at 5 µM. hit rate 0.59% among 210,000. AID 873;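 active means inhibition of 40% or more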;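 further: 0% = enzyme controls without compound and 100% = no-enzyme blanks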
Thrombin inh: inhibitors of human thrombin; inhibition, % at 5 µM; hit rate 0.26% among 220,000; P00734; alpha-thrombin, Boc-VPR-AMC fluorogenic substrate cleavage; AID 1046;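 active means inhibition at or above 40%; inactive means inhibition below 40%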;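 further: 0% = enzyme with no compound and 100% = wells without enzyme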
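Material: human alpha-thrombin enzyme / Medium: pH 7.5 Tris (50 mM) with NaCl 150 mM, Tween 20 0.05% / Compound: single-point dosing at 5 µM, 0.2% DMSO / Incubation: enzyme reaction carried out at room temperature / Detection: AMC fluorescence, 355/460 nm / Read-out basis: percent inhibition scaled between no-compound controls and no-enzyme blanks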
* hit, by the source's call; i = inactive; . = not tested or not shown. Only some compounds are listed: those with a hit (about 1.4% of all), similar ones and a draw of the others.

SMILES | m-calpain inh | FXIa inh | Furin inhibitor | FXIIa inh 1536 | KLK5 inh | Thrombin inh
Cc1nn(Cc2ccc(C(=O)NN)cc2)c(C)c1Cl | 6 | 5 | -15 | 12 | 3 | 3
Cc1cc(N/N=C/c2ccccc2Br)nc2ccccc12 | 30 | 18 | -16 | 32 | 42* | 19
Cc1ccccc1C(=O)NC1CCSC1=O (stereo unspecified) | -9 | 50* | -10 | 23 | 17 | 11
CSc1ccccc1C(=O)C1CCCN(C(=O)c2csnn2)C1 (stereo unspecified) | -7 | -2 | -18 | 8 | -1 | -15
Cc1ccsc1CNC(=O)c1c(-c2ccccc2)noc1C | -12 | -17 | -8 | 1 | 42* | -8
COc1cccc(C(=O)N/N=C/c2ccc(OC3CSC3)cc2)c1 | 8 | 19 | -15 | 25 | 45* | 25
Cc1ccc(/C=N/Nc2cc(C)nc(NCc3ccccc3)n2)cc1 | 37 | -4 | -11 | 12 | 4 | 2
COC(=O)C1=C(C(=O)OC)[C@@H]2N(C)c3ccccc3[C@@]23C[C@@H](C(=O)OC)N(C(=O)COCc2ccccc2)C3=N1 | -51 | -1 | -30 | 5 | 2 | 1
Cc1cccc(/C=C/C(=O)c2ccc(N3CCOCC3)cc2)c1 | 53* | 1 | 3 | 13 | -3 | -1
COc1ccc(C)cc1S(=O)(=O)Nc1ccncc1 | -6 | -3 | -18 | 1 | -1 | -5
N#C/C(=C(/O)c1ccc(F)cc1)c1nc2ccccc2s1 | -20 | 9 | -32 | 12 | 7 | -8
COc1cc(C2C3C(=O)N(Cc4ccccc4)C(=O)C3ON2c2ccccc2)cc(OC)c1OC (stereo unspecified) | 44 | -2 | -2 | 11 | -10 | 5
COc1cc(Cl)cc(C=O)c1OCC(=O)O | -18 | -2 | -16 | -1 | . | -7
Cc1cc(C(=O)Nc2ccc3c(c2)CCC3)c2ccccc2n1 | -36 | -1 | -21 | 4 | -4 | -5
COc1cc(NC(=S)NC(=O)CC(C)C)ccc1NC(=O)c1cc2ccccc2o1 | -143 | -6 | -21 | 1 | -2 | -3
COc1ccc(NC(=O)C2CCCCN2S(=O)(=O)c2ccc(F)cc2)c(OC)c1 (stereo unspecified) | 12 | 1 | -9 | 23 | 41* | 11
O=C(NCCc1ccc2c(c1)OCCO2)c1cc(F)cc(F)c1 | -5 | 0 | -24 | 10 | -10 | -12
O=C(c1cc2ccccc2[nH]1)N1CCOCC1 | 22 | 9 | 1 | 18 | 29 | 48*
Nc1nnc(CCN2C(=O)CSC2=O)s1 | 8 | 3 | -15 | 11 | 11 | -4
CCC(C)(C(=O)NC1CCCCC1)N(Cc1cccs1)C(=O)Cc1cccs1 (stereo unspecified) | 18 | -10 | -22 | -17 | -14 | -8
Nc1cccc(Nc2ccccc2)c1 | 14 | -3 | -17 | 8 | 0 | -8
COc1cccc(Oc2ccc(N/C=C/C(=O)C(C)(C)C)cc2)c1 | 8 | 3 | -22 | 8 | -13 | -2
CC1(C)CC(N(Cc2cccs2)C(=O)c2ccco2)CCO1 (stereo unspecified) | -14 | -2 | -21 | 9 | -9 | -6
O=C(NCCCc1ccccc1)c1ccc(Br)o1 | 14 | 1 | -5 | 20 | 49* | 38
CC(C)Cn1c(N)c(C(=O)COC(=O)/C=C/c2cccs2)c(=O)n(C)c1=O | 53* | 2 | -20 | -2 | 0 | -8
SMILES | m-calpain inh | FXIa inh | Furin inhibitor | FXIIa inh 1536 | KLK5 inh | Thrombin inh
Cc1occc1-c1nnc(SCc2nnc(-c3ccc(Cl)cc3)o2)n1C | -17 | 5 | -29 | 11 | 2 | -1
CCOC(=O)C1(Cc2ccccc2)CCN(Cc2cccn2-c2nccs2)CC1 | -2 | -5 | -12 | 7 | -1 | -16
CCn1c(Cc2ccccc2)nnc1SCC(=O)Nc1cc(C)on1 | -10 | -4 | -23 | -3 | 5 | -2
O=C(O)C1CCC(CNCc2ccccc2Cl)CC1 (stereo unspecified) | -12 | -2 | -20 | -2 | -4 | 9
CCC(=O)N1c2ccccc2NC2=C(C(=O)CCC2)C1c1ccc(N(C)C)cc1 (stereo unspecified) | 15 | 5 | -10 | 9 | 43* | 14
CC1CCN(S(=O)(=O)c2ccc3nc(-c4ccccn4)cc(C(=O)NCCN(C)Cc4ccccc4)c3c2)CC1 | 9 | 30 | -13 | 66* | 18 | 34
COc1ccccc1CNC(=O)c1cn(C)c2ccc(S(=O)(=O)N3CCCCC3)cc2c1=O | -34 | 2 | -10 | 5 | -3 | -2
COc1cccc(C2=NOC(C(=O)Nc3c(C)n(C)n(-c4ccccc4)c3=O)C2)c1 (stereo unspecified) | 18 | -1 | -14 | -1 | -1 | -11
O=c1oc(-c2ccc(Br)o2)nc2ccccc12 | -10 | 27 | -1 | 46* | 39 | 10
CCN(CC)CCN1C(=O)c2ccccc2NC1c1ccc(F)cc1 (stereo unspecified) | i | 0 | -35 | 4 | -72 | -3
Cc1ccc2c(c1)CC1(CN2C)C(=O)OC(C)(C)OC1=O | 18 | 14 | -16 | 16 | 9 | 73*
COc1ccc(N=CC2=C(O)CC(C)(C)CC2=O)cc1 | 9 | -12 | 34* | -5 | 12 | -4
COC(=O)c1[nH]c(C)c(/C(O)=C2\C(=O)C(=O)N(CCN(C)C)C2c2cccc(OC)c2OC)c1C (stereo unspecified) | 21 | 5 | -1 | 44* | 56* | 11
Cc1ccnc2nc(C(=O)Nc3nc(-c4ccccn4)cs3)nn12 | -73 | 0 | -23 | . | -7 | -1
CCOC(=O)CNC(=O)Cn1cnc2c(nnn2-c2ccc(F)cc2)c1=O | 9 | 12 | -22 | 32 | 45* | 22
CSc1nc(-c2ccccc2)nc(NC(C)=O)c1C(C)=O | -16 | -2 | -29 | 6 | 1 | -2
O=C(Nc1nc(-c2ccccn2)cs1)c1cc(Cl)ccc1[N+](=O)[O-] | -32 | 4 | -24 | 11 | -8 | 4
O=C(CC1Oc2ccccc2NC1=O)NCCCN1CCCC1=O (stereo unspecified) | 10 | 2 | -41 | 18 | 53* | 12
CC1CC(=O)Nc2ccccc2N1C(=O)Nc1ccc(F)cc1 (stereo unspecified) | 15 | 27 | -6 | 11 | 55* | 10
CCS(=O)(=O)NCC(c1cccnc1)N1CCN(c2ccc(OC)cc2)CC1 (stereo unspecified) | 63* | 0 | -18 | 8 | -3 | -6
Cc1ccc(S(=O)(=O)NCC(=O)OCC(=O)Nc2ncc(Cl)cc2Cl)cc1 | -85 | 6 | -17 | 71* | 4 | 8
O=c1[nH]c2cc3c(cc2cc1CN(Cc1nnnn1CC1CCCO1)C1CCCCC1)OCO3 (stereo unspecified) | -85 | -5 | -70 | -11 | 54* | 3
C=CCOc1ccc(Br)cc1/C=C1/SC(=Nc2ccc(C(=O)O)cc2)NC1=O | -61 | -2 | -3 | 8 | 0 | -10
Cc1oc2c(O)c(O)ccc2c(=O)c1-c1cnn(-c2ccccc2)c1 | 8 | 7 | -16 | 7 | 32 | 13
COc1ccc(-c2csc(N3C(=O)C4C5c6ccccc6C(c6ccccc65)C4C3=O)n2)cc1 (stereo unspecified) | 3 | 10 | 2 | 17 | 62* | 23
CC(C)CC(=O)Nc1ccccc1N1CCCC1 | 18 | -4 | -9 | 26 | 72* | 20
COC(=O)NCC(c1ccco1)N1CCN(c2ccc(OC)cc2)CC1 (stereo unspecified) | -26 | -9 | -22 | -9 | -28 | -1

High-throughput results deposited in PubChem BioAssay by several laboratories.
